Experimental data taken from article PMC12235443 (RSC Chemical Biology, 2025).
Square brackets hold non-standard residues; d marks the D form. Peptide text beside a SMILES is read from it. 2Nal = N[C@@H](Cc1ccc2ccccc2c1)C(=O)O

Key:
[1] = target: iCP-PA28-activated complex (Homo sapiens, UniProt P28062); test: LC-MS hydrolysis of dialanine substrates by iCP-PA28-activated complex; assay type: biochemical; settings: 25 µM substrate, iCP + 7.5X PA28, 4 hours, triplicate, Fig. 3B
Summary of the method: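 Purified human iCP, activated with PA28, incubated with 25 μM test substrate for 4 hours. Each substrate is a modified recognition sequence joined to a constant dialanine cargo, with expected cleavage at the amide bond between them. Products analysed by LC-MS as percent degraded. Triplicate, mean ± standard deviation. Singly modified substrates compared with the unmodified-sequence dialanine control by t-test.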

iCP over sCP = test: Selectivity index, mean iCP percent degraded over sCP percent degraded; assay type: biochemical

Hydrolysis by iCP-PA28-activated complex compared with control ATMWAA [1]	Compound	Isoform selectivity for the iCP (iCP over sCP; Fig. 3C conditions)	Increase of substrate selectivity for the iCP compared with the ATMW scaffold (iCP over sCP; ratio of selectivity indices, analogue vs ATMWAA)
hydrolyzed well by the iCP	CSCC[C@H](NC(=O)[C@@H](NC(=O)[C@H](C)N)[C@@H](C)O)C(=O)N[C@@H](Cc1ccc2ccccc2c1)C(=O)N[C@@H](C)C(=O)N[C@@H](C)C(N)=O [ATM(2-Nal)] (H-ATM[2Nal]AA-NH2)	not isoform selective	
	morph-Ala-Orn-(Met?O2)-Trp(7,Me) [mAO(Met=O2) W(7,Me)]		about 3 fold
